Laboratory results from ChEMBL document CHEMBL1132965, “Inhibition of Grb2 SH2 domain binding by non-phosphate-containing ligands. 2. 4-(2-Malonyl)phenylalanine as a potent phosphotyrosyl mimetic” (J Med Chem, 2000).

These compounds were tested against Growth factor receptor-bound protein 2 (Homo sapiens, UniProt P62993) (assay: Inhibition of Growth factor receptor bound protein 2 binding by ELISA assay method).
In short: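 Recombinant purified Grb2 SH2-GST fusion protein preincubated with serial inhibitor dilutions, then added to wells coated overnight with biotinylated Shc-derived phosphopeptide (20 ng/mL); blocking with 5% BSA in TBS, washes with 0.1% BSA/TBS. Bound protein detected with anti-GST antibody plus alkaline phosphatase-conjugated goat anti-mouse antibody, p-nitrophenyl phosphate colorimetric read-out. IC50 from serial dilutions, each concentration in triplicate.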

Row | IC50 [µM] | Structure (SMILES)
1 | 0.68 | CC(=O)N[C@@H](Cc1ccc(C(F)(C(=O)O)C(=O)O)cc1)C(=O)NC1(C(=O)N[C@@H](CC(N)=O)C(=O)NCCCc2cccc3ccccc23)CCCCC1
2 | 0.012 | CC(=O)N[C@@H](Cc1ccc(C(C(=O)O)C(=O)O)cc1)C(=O)NC1(C(=O)N[C@@H](CC(N)=O)C(=O)NCCCn2ccc3cc(C)ccc32)CCCCC1
3 | 0.004 | CC(=O)N[C@@H](Cc1ccc(CP(=O)(O)O)cc1)C(=O)NC1(C(=O)N[C@@H](CC(N)=O)C(=O)NCCCn2ccc3cc(C)ccc32)CCCCC1
4 | 19 | NC(=O)C[C@H](NC(=O)C1(NC(=O)[C@H](Cc2ccc(OCC(=O)O)cc2)NC(=O)C(=O)O)CCCCC1)C(=O)NCCCc1cccc2ccccc12
5 | 0.008 | Cc1ccc2c(ccn2CCCNC(=O)[C@H](CC(N)=O)NC(=O)C2(NC(=O)[C@H](Cc3ccc(C(C(=O)O)C(=O)O)cc3)NC(=O)C(=O)O)CCCCC2)c1
6 | 6.4 | CC(=O)N[C@@H](Cc1ccc(CC(=O)O)cc1)C(=O)NC1(C(=O)N[C@@H](CC(N)=O)C(=O)NCCCc2cccc3ccccc23)CCCCC1
7 | 68 | CC(=O)N[C@@H](Cc1ccc(OCC(=O)O)cc1)C(=O)NC1(C(=O)N[C@@H](CC(N)=O)C(=O)NCCCc2cccc3ccccc23)CCCCC1
8 | 1 | NC(=O)C[C@H](NC(=O)C1(NC(=O)[C@H](Cc2ccc(CC(=O)O)cc2)NC(=O)C(=O)O)CCCCC1)C(=O)NCCCc1cccc2ccccc12
9 | 0.002 | Cc1ccc2c(ccn2CCCNC(=O)[C@H](CC(N)=O)NC(=O)C2(NC(=O)[C@H](Cc3ccc(CP(=O)(O)O)cc3)NC(=O)C(=O)O)CCCCC2)c1
10 | 1.1 | NC(=O)C[C@H](NC(=O)C1(NC(=O)[C@H](Cc2ccc(OC(C(=O)O)C(=O)O)cc2)NC(=O)C(=O)O)CCCCC1)C(=O)NCCCc1cccc2ccccc12
11 | 0.02 | CC(=O)N[C@@H](Cc1ccc(CP(=O)(O)O)cc1)C(=O)NC1(C(=O)N[C@@H](CC(N)=O)C(=O)NCCCc2cccc3ccccc23)CCCCC1
12 | 0.17 | NC(=O)C[C@H](NC(=O)C1(NC(=O)[C@H](Cc2ccc(C(F)(C(=O)O)C(=O)O)cc2)NC(=O)C(=O)O)CCCCC1)C(=O)NCCCc1cccc2ccccc12
13 | 0.05 | NC(=O)C[C@H](NC(=O)C1(NC(=O)[C@H](Cc2ccc(CP(=O)(O)O)cc2)NC(=O)C(=O)O)CCCCC1)C(=O)NCCCc1cccc2ccccc12
14 | 2.75 | CC(=O)N[C@@H](Cc1ccc(OC(C(=O)O)C(=O)O)cc1)C(=O)NC1(C(=O)N[C@@H](CC(N)=O)C(=O)NCCCc2cccc3ccccc23)CCCCC1
15 | 0.07 | NC(=O)C[C@H](NC(=O)C1(NC(=O)[C@H](Cc2ccc(C(C(=O)O)C(=O)O)cc2)NC(=O)C(=O)O)CCCCC1)C(=O)NCCCc1cccc2ccccc12
16 | 0.16 | CC(=O)N[C@@H](Cc1ccc(C(C(=O)O)C(=O)O)cc1)C(=O)NC1(C(=O)N[C@@H](CC(N)=O)C(=O)NCCCc2cccc3ccccc23)CCCCC1
